ChEMBL document CHEMBL1147844, “Acridone derivatives: design, synthesis, and inhibition of breast cancer resistance protein ABCG2” (Bioorg Med Chem, 2007)

Assays:
[1] = target: T1, Broad substrate specificity ATP-binding cassette transporter ABCG2 (Homo sapiens, UniProt Q9UNQ0); assay: Inhibition of ABCG2 expressed in HEK293 cells assessed as mitoxantrone-mediated efflux by flow cytometry; type: cell-based
T1 sequence (Q9UNQ0 whole entry): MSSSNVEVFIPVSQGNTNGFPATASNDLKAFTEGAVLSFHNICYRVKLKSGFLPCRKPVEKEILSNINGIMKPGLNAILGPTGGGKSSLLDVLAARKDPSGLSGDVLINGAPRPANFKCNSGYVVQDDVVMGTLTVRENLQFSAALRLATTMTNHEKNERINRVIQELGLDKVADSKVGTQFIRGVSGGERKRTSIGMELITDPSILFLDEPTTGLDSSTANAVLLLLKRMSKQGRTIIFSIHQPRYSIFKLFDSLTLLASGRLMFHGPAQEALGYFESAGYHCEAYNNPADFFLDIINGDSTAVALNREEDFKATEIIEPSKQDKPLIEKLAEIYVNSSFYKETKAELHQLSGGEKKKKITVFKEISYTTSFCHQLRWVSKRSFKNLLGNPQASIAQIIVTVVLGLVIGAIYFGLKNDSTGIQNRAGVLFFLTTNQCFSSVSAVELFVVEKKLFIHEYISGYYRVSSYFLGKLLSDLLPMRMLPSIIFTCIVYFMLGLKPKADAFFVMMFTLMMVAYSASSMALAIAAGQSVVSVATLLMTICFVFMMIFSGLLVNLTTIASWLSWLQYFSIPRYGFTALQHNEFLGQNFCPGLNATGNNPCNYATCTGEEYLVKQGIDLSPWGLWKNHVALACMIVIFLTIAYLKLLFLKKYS
Outline: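 HEK-293 cells transfected with human wild-type (R482) ABCG2, or empty-vector control cells, loaded with 5 µmol/L mitoxantrone for 30 min at 37 °C with or without a range of inhibitor concentrations (DMSO, 0.5% final). Cells washed in PBS, then kept 1 h in substrate-free medium with the same inhibitor level. Intracellular fluorescence read by flow cytometry. 100% = control minus ABCG2-cell mean fluorescence without inhibitor. IC50 derived.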

[2] = target: T1, Broad substrate specificity ATP-binding cassette transporter ABCG2; assay: Inhibition of ABCG2 expressed in HEK293 cells assessed as mitoxantrone-mediated efflux by flow cytometry relative to GF120918; type: cell-based; parameters: concentration or dose not given beside the values

SMILES: COc1ccc2[nH]c3ccccc3c(=O)c2c1OC
- IC50 [1]: > 20 µM

SMILES: COc1cc(C(F)(F)F)cc2[nH]c3ccccc3c(=O)c12
- IC50 [1]: 0.77 µM
- Inhibition [2]: 81%

SMILES: O=c1c2ccccc2[nH]c2ccc(O)cc12
- IC50 [1]: > 20 µM

SMILES: COc1cc(O)c2c(=O)c3ccccc3[nH]c2c1
- IC50 [1]: > 20 µM

SMILES: O=c1c2ccccc2[nH]c2cc(C(F)(F)F)cc(O)c12
- IC50 [1]: > 20 µM

SMILES: COc1ccc(CCNC(=O)c2cccc3c(=O)c4ccccc4[nH]c23)cc1OC
- IC50 [1]: 0.45 µM
- Inhibition [2]: 90.2%

SMILES: COc1ccc(CCNC(=O)c2cccc3c(=O)c4ccc(OC)cc4[nH]c23)cc1
- IC50 [1]: 0.56 µM
- Inhibition [2]: 112.3%

SMILES: COc1ccc2c(=O)c3cccc(C(=O)NCCc4ccc(OC)c(OC)c4)c3[nH]c2c1
- IC50 [1]: 1.38 µM
- Inhibition [2]: 94.9%

SMILES: COc1cccc2[nH]c3ccccc3c(=O)c12
- IC50 [1]: 6.3 µM
- Inhibition [2]: 74%

SMILES: COc1cc(OC)c2c(=O)c3ccccc3[nH]c2c1
- IC50 [1]: 7.9 µM
- Inhibition [2]: 65%

SMILES: COc1ccc2[nH]c3ccccc3c(=O)c2c1
- IC50 [1]: 4.8 µM
- Inhibition [2]: 66%

SMILES: COc1cc2c(cc1OC)CN(CCc1ccc(NC(=O)c3cccc4c(=O)c5cccc(OC)c5[nH]c34)cc1)CC2
- Inhibition [2]: 100%

SMILES: COc1ccc(CCNC(=O)c2cccc3c(=O)c4ccccc4[nH]c23)cc1
- IC50 [1]: 0.35 µM
- Inhibition [2]: 71.3%

SMILES: O=c1c2ccccc2[nH]c2cccc(O)c12
- IC50 [1]: > 20 µM
